# Measurements reported in the RNAGym collection of RNA variant scans (doi:10.1126/science.aae0568).
# Variants at the floor of the assay were thinned out.
# B1: tRNA (parent)
# chain: GUUCCGUUGGCGUAAUGGUAACGCGUCUCCCUCCUAAGGAGAAGACUGCGGGUUCGAGUCCCGUACGGAACG
# Variants of: B1
# Assay: yeast fitness relative to wild type (ratio to wild type); higher = fitter; tRNA-Arg(CCU), competitive growth, 37 C, YPD
# In short: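 Start and end populations of a pooled competition were compared by 100-nucleotide paired-end sequencing of gene amplicons. The Saccharomyces cerevisiae strains carried tRNA-Arg(CCU) gene variants at the native genomic locus, synthesised with a 3% per-site mutation rate at 69 sites, and competed in YPD at 37°C for 24 hours in six parallel replicates. Darwinian fitness relative to wild type was based on the change in genotype frequencies. Genotypes required ≥ 100 starting reads, and estimates < 0.5 were set to 0.5.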
row,Variant,yeast fitness
1,U13A C33U A45C C46G A69U,0.579
2,G18C U32G A57C C62U,≤ 0.5
3,C33G C60U A69U,≤ 0.5
4,G18C A20G C29A C49U,≤ 0.5
5,C30A G50A G56A,0.742
6,G23C C29A,0.548
7,U8A A15U A20C A45G,≤ 0.5
8,U54G C62G,0.559
9,C24U C30U G38C,0.55
10,C22U U32C A65C,0.701
11,U8G C46U C55A C66U,0.524
12,U2G C31A A69C,0.557
13,U2A C5G C24U C30G C49G C61G,≤ 0.5
14,C30U G38C C61U,0.542
15,C5U G9A C34A,0.704
16,A21U U54A A69U,≤ 0.5
17,U16A,0.992
18,G51A U59A C62G,≤ 0.5
19,U19C U53C U54A,≤ 0.5
20,A40U A69U A70C,0.725
21,C4G C22U C34G A36U,≤ 0.5
22,C4A A57G C62G C66G,≤ 0.5
23,C22A U47C C61G,≤ 0.5
24,C30A U32A G38A C55A A65C,≤ 0.5

row,Variant,yeast fitness
1,G12A A14G C30G C46A,0.882
2,U2A C5A U64C,0.595
3,A21U C27U U53C,≤ 0.5
4,A21G C33G G38A G63A,≤ 0.5
5,U13C A36G,1.01
6,C5G G6C C46A,≤ 0.5
7,C5U A42U A43G,0.63
8,C31U A36C G38A,0.558
9,U3C U13C C31U,0.801
10,C5U C11G,0.597
11,A15G A20U C22U G38C,≤ 0.5
12,C22G C27G U59C C62U U64C G68U,≤ 0.5
13,G23C C49G A70C,≤ 0.5
14,C11G A45G,0.636
15,C4A C22G A69C,0.538
16,C11G C29U C30U,≤ 0.5
17,A21U C22U G39A C46U C62U,≤ 0.5
18,U7A C22A C29A G44C,≤ 0.5
19,G51A U59A G67C,≤ 0.5
20,C5A U7C U19C,≤ 0.5
21,A15U A65C,0.698
22,C4U A21G C46A A70U,0.76
23,A21C U32C A40G,0.557
24,U7A U13A C49A,≤ 0.5

row,Variant,yeast fitness
1,A20C G68U,0.909
2,A21C C27U C55G,0.617
3,C11G G17C A40G G44C U59C A70G,0.603
4,U7G A42C C62U,0.651
5,U8A G23C G56U A65U,≤ 0.5
6,U2G C4A A43U,0.717
7,C4U A15C A37G A40G G68U,≤ 0.5
8,C4U A36G G44C A69U,0.635
9,C27A A65C,0.878
10,G12A C34A A43G,0.531
11,A57U G68A,0.658
12,A37G G41C A43U,≤ 0.5
13,C4G C29G C46U,≤ 0.5
14,A15U A20C G67U,0.605
15,U26A U47C,0.994
16,C30A G50A A69C,0.675
17,U13A C27G U32C A45G U64A,≤ 0.5
18,U3C A14G C29G A37U A42G,0.609
19,G18A A20G U54A A70G,≤ 0.5
20,U19C C22G G63C G68U,≤ 0.5
21,U7A U8A G10C C27G C34G U35C C55U,≤ 0.5
22,C29A G68U,0.721
23,U13C U47A C62U,0.596
24,C22U A42G A45C C55G,≤ 0.5

row,Variant,yeast fitness
1,U3G C5U U32C G41C,≤ 0.5
2,C4A A20G C24G C31G C62U,0.598
3,C24U A36C U53C,≤ 0.5
4,A15G U54G,0.612
5,G38A A42C A45C C62A,≤ 0.5
6,G12A U26C U47C A57C,≤ 0.5
7,A14U C60A,≤ 0.5
8,C5A G17A A42G G56A,≤ 0.5
9,U2C U19C C49U A57C,≤ 0.5
10,U2A C5U C24U C34U A40C,≤ 0.5
11,U13A G48A G67C,0.608
12,U26G C66G,0.677
13,U8G A43U,0.66
14,C5G C60U C62G,0.634
15,C11U A21C G67A,0.597
16,A40C G51A G63A A69C,≤ 0.5
17,G6A G18C C22G C33G,≤ 0.5
18,U13G C29U C33U,0.57
19,C5U A20G C49G G52A A57C,≤ 0.5
20,C11A C31U C62A,≤ 0.5
21,A20U A45G C46U C66U,0.626
22,U3A A21C C24G G63A,≤ 0.5
23,U7C U16A C31U A43C,0.722
24,U2G G67U,0.821

row,Variant,yeast fitness
1,C4U C30A A65G G67C,≤ 0.5
2,C4A G6A C29G A57G,0.535
3,C5U U7G G25C G39A C66U,≤ 0.5
4,U2G C4A C22U U28G A42U,≤ 0.5
5,A20C C34A,0.674
6,U16A A20C C24G C33G,≤ 0.5
7,G6A C29U A43C C46U,0.623
8,U3G A15U U35C,≤ 0.5
9,U16A C29G C46U C49U U59G A65U G68A,0.537
10,C11G U32G A45G C49U A70U,≤ 0.5
11,U2C U3C C34U G68C,≤ 0.5
12,A36U G52A G63C,0.558
13,G10C C34G A40G,≤ 0.5
14,A21C G39C A42U G48C,≤ 0.5
15,A15C A37C C60U G67A,≤ 0.5
16,G9C C11G G56A,≤ 0.5
17,G38C G50A A70G,0.527
18,U35A A57C U64A G68A,≤ 0.5
19,C22U G58A,0.926
20,G25A A40C C46U C55U,0.672
21,G51A G68C,0.671
22,A14C A20U C27G U53C,≤ 0.5
23,C29G U32A,0.501
24,A36G U64A G67C,≤ 0.5

row,Variant,yeast fitness
1,C5G C11G A15U A70U,≤ 0.5
2,A21G G41A A42C A57C A69G,0.686
3,G9A C11G U13G G23C C34U U59C C66U,0.574
4,G6C A14G,1
5,C30U C46A,0.982
6,A14U C31A,0.544
7,G12C U26C,0.859
8,A20C C30A C33U C34G G38C C62A,≤ 0.5
9,C27U C29U C49G A69G,≤ 0.5
10,G23C A65G,0.587
11,C5U G10A A36G G44C,≤ 0.5
12,C46U U59C C62G A65U,0.557
13,C5U C55G,0.676
14,C4G U13C C60G A65U,≤ 0.5
15,A14C A42G G48A,≤ 0.5
16,C27A C34G A42G G50A C62G,≤ 0.5
17,A15U A43G,0.726
18,C11G A15U C22U A42G C66U,≤ 0.5
19,U35C C60U C66U,≤ 0.5
20,U8G C29G C66A,≤ 0.5
21,C4U C22U C24G A37G,≤ 0.5
22,U3C A15C G51C C61A,≤ 0.5
23,U3C A40C,0.935
24,U8C U32C G44A A69U,0.724

row,Variant,yeast fitness
1,A15U C22G A70C,≤ 0.5
2,C5U G38A A42G,0.605
3,U2G C34U A36C C61A,≤ 0.5
4,U26G U59A,0.663
5,U26A G41U C55U,≤ 0.5
6,G9C A43C,0.58
7,C5A U13C U19C C33G,≤ 0.5
8,A37G A70G,0.832
9,G6C C29G G39C,0.931
10,G10C C24A C30G A40G U47G C55U,≤ 0.5
11,U35G G56A,0.599
12,G10A C30G C46U,≤ 0.5
13,G9A A14C G25C G56A,0.579
14,C5G G10A C29G,≤ 0.5
15,U2A C24G U32A G58C G63C,≤ 0.5
16,C11A U16C U32G,0.523
17,U7A A40U C55G G63C,≤ 0.5
18,A15G C62U,0.994
19,U26C U59G,0.862
20,C4U U7C G10A A14U C27G A36G,0.505
21,U19C G23C C29G A43U G50A A65C,≤ 0.5
22,C27U G58A,0.899
23,C5A A42G C49G U54C G63C A70U,≤ 0.5
